The text below walks through data of ChEMBL document CHEMBL1158356, “Synthesis, anti-tuberculosis activity and 3D-QSAR study of amino acid conjugates of 4-(adamantan-1-yl) group containing quinolines” (Eur J Med Chem, 2009).

By inhibition is commonly meant the change of the read-out against control, counted positive when it falls. The term pIC50 denotes −log10 of the IC50, conventionally taken in molar units. A word on the MIC99: it is the lowest concentration that inhibits either 99% of growth or 99% of the strains tested, depending on the study.

The test system of data set [1] is Mycobacterium tuberculosis. Kind of data set: Antimycobacterial activity against rifampicin/isoniazid-susceptible Mycobacterium tuberculosis H37Rv ATCC 27294 at 6.25 ug/ml after 5 days by microplate alamar blue assay. The format is functional. Particulars: H37Rv ATCC 27294, 120 h. The method, boiled down:
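M. tuberculosis H37Rv (ATCC 27294, rifampicin- and isoniazid-susceptible) screened by Microplate Alamar Blue Assay at a single concentration of 6.25; read-out is % growth inhibition. Compounds showing fluorescence were instead tested in the BACTEC 460 radiometric system.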
(Resazurin is reduced to fluorescent resorufin, in cell work by metabolically active cells.)

The test system of data set [2] is Mycobacterium tuberculosis. Kind of data set: Antimycobacterial activity against rifampicin/isoniazid-susceptible Mycobacterium tuberculosis H37Rv ATCC 27294 by BACTEC 460 radiometric method. The format is functional, organism-based. The essentials:
(§1)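 Radiometric BACTEC 460 growth test on H37Rv (ATCC 27294). Compounds reaching at least 90% inhibition at 6.25 were retested at the lower concentrations 3.125 and 1.0, with % inhibition recorded. […] Isoniazid served as the reference standard.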

Data set [3] has as its system Mycobacterium tuberculosis. Kind of data set: Antimycobacterial activity against rifampicin/isoniazid-susceptible Mycobacterium tuberculosis H37Rv ATCC 27294 at 3.125 ug/ml by BACTEC 460 radiometric method. The format is functional. The method, boiled down: as §1
The subject of data set [4] is Vero. The data set can be described thus: Cytotoxicity against african green monkey Vero cells up to 50 ug/ml. The format is cell-based. Conditions: chlorocebus sabaeus.

pIC50: −log10 of the molar value. Values after ≈ are worked out from the molar mass of the structure shown.

In data set [1], `NNC(=O)c1cc(C23CC4CC(CC(C4)C2)C3)c2ccccc2n1` displayed an inhibition at 6.25 µg/mL of 99%.
Regarding `COC(=O)[C@H](CCCCNC(=O)OCc1ccccc1)NC(=O)c1cc(C23CC4CC(CC(C4)C2)C3)c2ccccc2n1`, the pIC50 in data set [2] was 5.50. This compound registered an inhibition at 6.25 µg/mL in data set [1] of 78%.
In the case of `CC(C)(C)OC(=O)N[C@@H](Cc1ccc(OCc2ccccc2)cc1)C(=O)NNC(=O)c1cc(C23CC4CC(CC(C4)C2)C3)c2ccccc2n1`, in data set [2], the pIC50 was 4.89. Testing at 6.25 µg/mL in data set [1] gave an inhibition of 42%.
In the case of `COC(=O)[C@H](Cc1ccccc1)NC(=O)c1cc(C23CC4CC(CC(C4)C2)C3)c2ccccc2n1`, the negative logarithm of the IC50 (pIC50) in data set [2] was 5.05. In addition, in data set [1], the inhibition at 6.25 µg/mL turned out to be 60%.
The corresponding values for `N=C(N)NCCC[C@H](N)C(=O)NNC(=O)c1cc(C23CC4CC(CC(C4)C2)C3)c2ccccc2n1` are 5.94 and 92%.
Regarding `NC(=O)c1cc(C23CC4CC(CC(C4)C2)C3)c2ccccc2n1`, 6.25 µg/mL produced 98% inhibition in data set [1].
With `C[C@H](NC(=O)OC(C)(C)C)C(=O)NNC(=O)c1cc(C23CC4CC(CC(C4)C2)C3)c2ccccc2n1`, the negative-log IC50 (pIC50) in data set [2] was 5.76. The inhibition at 6.25 µg/mL in data set [1] stood at 88%.
For `NNC(=O)[C@H](Cc1ccccc1)NC(=O)c1cc(C23CC4CC(CC(C4)C2)C3)c2ccccc2n1` the same measures were 4.87 and 50%.
The corresponding values for `NNC(=O)[C@H](Cc1c[nH]c2ccccc12)NC(=O)c1cc(C23CC4CC(CC(C4)C2)C3)c2ccccc2n1` are 5.08 and 60%.
For `COC(=O)CNC(=O)c1cc(C23CC4CC(CC(C4)C2)C3)c2ccccc2n1` the same measures were 4.81 and 52%.
With `N[C@@H](Cc1c[nH]cn1)C(=O)NNC(=O)c1cc(C23CC4CC(CC(C4)C2)C3)c2ccccc2n1`, the pIC50 in data set [2] was 5.73. This compound also gave an inhibition at 6.25 µg/mL in data set [1] of 88%.
For `NCC(=O)NNC(=O)c1cc(C23CC4CC(CC(C4)C2)C3)c2ccccc2n1` the same measures were 4.52 and 35%.
Compound `CC(C)(C)OC(=O)N[C@@H](Cc1ccccc1)C(=O)NNC(=O)c1cc(C23CC4CC(CC(C4)C2)C3)c2ccccc2n1` showed a negative logarithm of the IC50 (pIC50) in data set [2] of 5.71. The compound further registered an inhibition at 6.25 µg/mL in data set [1] of 85%.
Consider `COC(=O)[C@H](CCCNC(=O)OCc1ccccc1)NC(=O)c1cc(C23CC4CC(CC(C4)C2)C3)c2ccccc2n1`, for which the pIC50 in data set [2] was 5.23. In addition, the inhibition at 6.25 µg/mL in data set [1] came to 66%.
The compound `COC(=O)[C@H](Cc1ccc(OCc2ccccc2)cc1)NC(=O)c1cc(C23CC4CC(CC(C4)C2)C3)c2ccccc2n1` showed a pIC50 in data set [2] of 5.10. The compound further came in with an inhibition at 6.25 µg/mL in data set [1] of 58%.
Consider `CC(C)(C)OC(=O)N[C@@H](Cc1c[nH]c2ccccc12)C(=O)NNC(=O)c1cc(C23CC4CC(CC(C4)C2)C3)c2ccccc2n1`, for which the negative-log IC50 (pIC50) in data set [2] was 7.29. Moreover, in data set [3], at 3.125 µg/mL the inhibition was 99%. Besides, in data set [4], the Activity result is “Non-toxic”.
For `CC(C)(C)OC(=O)N[C@@H](Cc1c[nH]cn1)C(=O)NNC(=O)c1cc(C23CC4CC(CC(C4)C2)C3)c2ccccc2n1` the same measures were 7.25, 99% and “Non-toxic”.
On to `CSCC[C@H](NC(=O)OC(C)(C)C)C(=O)NNC(=O)c1cc(C23CC4CC(CC(C4)C2)C3)c2ccccc2n1`, for which the pIC50 in data set [2] is 5.05. This compound also displayed an inhibition at 6.25 µg/mL in data set [1] of 56%.
The corresponding values for `CC(C)C[C@H](NC(=O)c1cc(C23CC4CC(CC(C4)C2)C3)c2ccccc2n1)C(=O)NN` are 5.53 and 83%.
Regarding `CCC(C)[C@H](NC(=O)OC(C)(C)C)C(=O)NNC(=O)c1cc(C23CC4CC(CC(C4)C2)C3)c2ccccc2n1` (stereo not given in full), the pIC50 in data set [2] was 5.89. For the same compound, testing at 6.25 µg/mL in data set [1] gave an inhibition of 90%.
For `CC(C)(C)OC(=O)NCCC[C@H](NC(=O)OC(C)(C)C)C(=O)NNC(=O)c1cc(C23CC4CC(CC(C4)C2)C3)c2ccccc2n1` the same measures were 5.51 and 75%.
On to `NC(=O)CC[C@H](N)C(=O)NNC(=O)c1cc(C23CC4CC(CC(C4)C2)C3)c2ccccc2n1`, for which the pIC50 in data set [2] is 4.77. 6.25 µg/mL produced 45% inhibition in data set [1].
The corresponding values for `CC[C@H](C)[C@H](NC(=O)c1cc(C23CC4CC(CC(C4)C2)C3)c2ccccc2n1)C(=O)NN` are 5.21 and 70%.
For `NCCC[C@H](N)C(=O)NNC(=O)c1cc(C23CC4CC(CC(C4)C2)C3)c2ccccc2n1` the same measures were 4.39 and 26%.
The corresponding values for `CC(C)C[C@H](NC(=O)OC(C)(C)C)C(=O)NNC(=O)c1cc(C23CC4CC(CC(C4)C2)C3)c2ccccc2n1` are 5.89 and 90%.
The compound `COC(=O)[C@H](Cc1c[nH]cn1)NC(=O)c1cc(C23CC4CC(CC(C4)C2)C3)c2ccccc2n1` gave a pIC50 in data set [2] of 7.16. Moreover, the inhibition at 3.125 µg/mL in data set [3] came out at 99%. The Activity result in data set [4] is on record as “Non-toxic”.
As for `NCCCC[C@H](NC(=O)c1cc(C23CC4CC(CC(C4)C2)C3)c2ccccc2n1)C(=O)NN`, the negative-log IC50 (pIC50) in data set [2] was 4.71. Also, the inhibition at 6.25 µg/mL in data set [1] stood at 36%.
For `N[C@@H](Cc1c[nH]c2ccccc12)C(=O)NNC(=O)c1cc(C23CC4CC(CC(C4)C2)C3)c2ccccc2n1` the same measures were 5.01 and 56%.
For `NCCCC[C@H](N)C(=O)NNC(=O)c1cc(C23CC4CC(CC(C4)C2)C3)c2ccccc2n1` the same measures were 5.14 and 66%.
The compound `CC(C)(C)OC(=O)N[C@@H](CCCNC(=N)N)C(=O)NNC(=O)c1cc(C23CC4CC(CC(C4)C2)C3)c2ccccc2n1` gave a pIC50 in data set [2] of 7.26. The compound also showed an inhibition at 3.125 µg/mL in data set [3] of 99%. Also, the Activity result in data set [4] is recorded as “Non-toxic”.
For the compound `COC(=O)[C@H](CCC(N)=O)NC(=O)c1cc(C23CC4CC(CC(C4)C2)C3)c2ccccc2n1`, in data set [2], the pIC50 is 4.94. At 6.25 µg/mL the inhibition in data set [1] was 55%.
For the compound `NNC(=O)[C@H](Cc1c[nH]cn1)NC(=O)c1cc(C23CC4CC(CC(C4)C2)C3)c2ccccc2n1`, in data set [2], the negative-log IC50 (pIC50) was 6.86. This compound also came in with an inhibition at 6.25 µg/mL in data set [1] of 99%.
The corresponding values for `NNC(=O)CNC(=O)c1cc(C23CC4CC(CC(C4)C2)C3)c2ccccc2n1` are 5.15 and 70%.
`CCC(C)[C@H](N)C(=O)NNC(=O)c1cc(C23CC4CC(CC(C4)C2)C3)c2ccccc2n1` (stereo not given in full) had a pIC50 in data set [2] of 5.32. Also, testing at 6.25 µg/mL in data set [1] gave an inhibition of 75%.
As for `NNC(=O)[C@H](CCC(N)=O)NC(=O)c1cc(C23CC4CC(CC(C4)C2)C3)c2ccccc2n1`, the pIC50 in data set [2] was 4.85. Moreover, 6.25 µg/mL produced 50% inhibition in data set [1].
In the case of `NCCC[C@H](NC(=O)c1cc(C23CC4CC(CC(C4)C2)C3)c2ccccc2n1)C(=O)NN`, in data set [2], the negative logarithm of the IC50 (pIC50) was 4.91. Also, the inhibition at 6.25 µg/mL in data set [1] was found to be 48%.
In the case of `CC(C)(C)OC(=O)NCC(=O)NNC(=O)c1cc(C23CC4CC(CC(C4)C2)C3)c2ccccc2n1`, the pIC50 in data set [2] was 5.06. The compound further gave an inhibition at 6.25 µg/mL in data set [1] of 60%.
`CC(C)C[C@H](N)C(=O)NNC(=O)c1cc(C23CC4CC(CC(C4)C2)C3)c2ccccc2n1`: the negative-log IC50 (pIC50) in data set [2] was 5.32. In data set [1], the inhibition at 6.25 µg/mL came out at 75%.
For `N[C@@H](Cc1ccc(O)cc1)C(=O)NNC(=O)c1cc(C23CC4CC(CC(C4)C2)C3)c2ccccc2n1` the same measures were 4.86 and 48%.
The corresponding values for `CC[C@H](C)[C@H](NC(=O)c1cc(C23CC4CC(CC(C4)C2)C3)c2ccccc2n1)C(=O)OC` are 5.79 and 90%.
Turning to `N[C@@H](Cc1ccccc1)C(=O)NNC(=O)c1cc(C23CC4CC(CC(C4)C2)C3)c2ccccc2n1`, in data set [2], the negative logarithm of the IC50 (pIC50) is 5.50. The same compound gave an inhibition at 6.25 µg/mL in data set [1] of 81%.
As for `COC(=O)[C@H](Cc1c[nH]c2ccccc12)NC(=O)c1cc(C23CC4CC(CC(C4)C2)C3)c2ccccc2n1`, in data set [2], the pIC50 is 5.38. Also, the inhibition at 6.25 µg/mL in data set [1] came out at 75%.
The corresponding values for `CC(C)(C)OC(=O)N[C@@H](CCC(N)=O)C(=O)NNC(=O)c1cc(C23CC4CC(CC(C4)C2)C3)c2ccccc2n1` are 4.96 and 51%.
Consider `COC(=O)[C@H](CC(C)C)NC(=O)c1cc(C23CC4CC(CC(C4)C2)C3)c2ccccc2n1`, for which the pIC50 in data set [2] was 5.53. Moreover, the inhibition at 6.25 µg/mL in data set [1] came out at 83%.
The corresponding values for `C[C@H](NC(=O)c1cc(C23CC4CC(CC(C4)C2)C3)c2ccccc2n1)C(=O)NN` are 5.45 and 82%.
The corresponding values for `C[C@H](N)C(=O)NNC(=O)c1cc(C23CC4CC(CC(C4)C2)C3)c2ccccc2n1` are 4.64 and 41%.
For `COC(=O)[C@H](CCSC)NC(=O)c1cc(C23CC4CC(CC(C4)C2)C3)c2ccccc2n1` the same measures were 5.64 and 86%.
Turning to `CSCC[C@H](N)C(=O)NNC(=O)c1cc(C23CC4CC(CC(C4)C2)C3)c2ccccc2n1`, the pIC50 in data set [2] is 5.02. In data set [1], this compound returned an inhibition at 6.25 µg/mL of 59%.
The corresponding values for `NNC(=O)[C@H](Cc1ccc(O)cc1)NC(=O)c1cc(C23CC4CC(CC(C4)C2)C3)c2ccccc2n1` are 4.78 and 44%.
With `CSCC[C@H](NC(=O)c1cc(C23CC4CC(CC(C4)C2)C3)c2ccccc2n1)C(=O)NN`, in data set [2], the pIC50 is 5.18. The compound also displayed an inhibition at 6.25 µg/mL in data set [1] of 68%.
The corresponding values for `COC(=O)[C@H](C)NC(=O)c1cc(C23CC4CC(CC(C4)C2)C3)c2ccccc2n1` are 5.23 and 73%.
Compound `NNC(=O)c1ccncc1` [ISONIAZID] displayed an MIC99 in data set [2] of 1 µg/mL (≈ 7.29 µM).
